Experimental data published in ChEMBL document CHEMBL1139204, “Synthesis and biological activity of 5-aza-ellipticine derivatives” (Bioorg Med Chem Lett, 2007).
The source made the active and inactive calls. The rule behind the calls is not given here.

How the values were obtained:
NIH3T3 = experiment: Growth inhibition of mouse NIH3T3 cells by MTT assay; type: cell-based
Procedure, shortened: (§1)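 MTT cytotoxicity assay in human colon adenocarcinoma HCT116 cells and murine NIH 3T3 fibroblast cells treated with the novel 5-aza-ellipticine derivatives; toxicity read by MTT reduction.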

HCT-116 = experiment: Growth inhibition of human HCT116 cells by MTT assay; type: functional, cell-based; procedure, shortened: as §1
Homo sapiens = species on record: Homo sapiens; experiment: Inhibition of topoisomerase 2-mediated kDNA de-catenation
Procedure, shortened: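 Topoisomerase II decatenation of kinetoplast DNA (kDNA), run with a commercial kit following the manufacturer's recommended procedure. Decatenation depends on topo II double-strand break and re-ligation. A known topo II-active reference agent served as positive control.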

SMILES | IC50 (NIH3T3) [nM] | IC50 (HCT-116) [nM] | Activity (Homo sapiens)
COc1ccc2[nH]c3nc4ccnc(NCCCNCCCN)c4c(C)c3c2c1 | 1000 |  | 
COc1ccc2[nH]c3c(c(C)c4c(O)nccc4[n+]3C)c2c1 |  | 200 | 
COc1ccc2[nH]c3c(C)c4ccnc(NCCCN(C)CCCN)c4c(C)c3c2c1 | 20 | 70 | 
Cc1c2ccncc2c(C)c2c1[nH]c1ccccc12 [ELLIPTECINE] | 3 | 300 | Active
CC[n+]1c2ccnc(O)c2c(C)c2c3cc(OC)ccc3[nH]c21 |  | 3000 | 
COc1ccc2[nH]c3c(c(C)c4c(NCCCN5CCN(CCCN)CC5)nccc4[n+]3C)c2c1 |  | > 10000 | 
COc1ccc2[nH]c3nc4ccnc(NCCCN(C)CCCN)c4c(C)c3c2c1 | 600 | 300 | Active
CC[n+]1c2ccnc(NCCCNCCCN)c2c(C)c2c3cc(OC)ccc3[nH]c21 |  | 400 | 
CC[n+]1c2ccnc(NCCCNCCCNc3nccc4c3c(C)c3c5cc(OC)ccc5[nH]c3[n+]4CC)c2c(C)c2c3cc(OC)ccc3[nH]c21 |  | 300 | 
COc1ccc2[nH]c3c(c(C)c4c(NCCCNCCCN)nccc4[n+]3C)c2c1 |  | 2000 | 
COc1ccc2[nH]c3nc4ccnc(Cl)c4c(C)c3c2c1 | > 1000 | > 1000 | 
